# System: U2OS
# Experiment: Multiplex assay against U2OS
# Type: toxicity, cell-based
# Details: human
# Method in brief: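 Compound was added to live cells that had been stained at seeding with Hoechst33342, BioTracker Green Microtubule Cytoskeleton Dye, MitoTracker Red and Annexin V Alexa Fluor 680, and imaging followed on a CQ1 microscope at 37°C and 5% CO2. CellPathfinder machine-learning gating divided cells into Hoechst high-intensity objects or normal cells, normal cells into healthy, pyknosed or fragmented nuclei, and pyknosed cells into mitotic or apoptotic. Tubulin, mitochondrial-mass and membrane-permeability phenotypes are per cents of healthy-nucleus cells.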
# [1] = 12 h, 1 µM, compound concentration 1 uM, replicate 1
# [2] = 12 h, 1 µM, compound concentration 1 uM, replicate 2
# [3] = 12 h, 10 µM, compound concentration 10 uM, replicate 1
# [4] = 12 h, 10 µM, compound concentration 10 uM, replicate 2
# [5] = 24 h, 1 µM, compound concentration 1 uM, replicate 1
# [6] = 24 h, 1 µM, compound concentration 1 uM, replicate 2
# [7] = 24 h, 10 µM, compound concentration 10 uM, replicate 1
# [8] = 24 h, 10 µM, compound concentration 10 uM, replicate 2
smiles,measurement,setting,value
CCOC(=O)CCNc1cc(N2CCc3ccccc3CC2)nc(-c2ccccn2)n1,Population Apoptotic (%),[1],37%
same,Population Fragmented Nuclei (%),[1],7%
same,Population Healthy Nuclei (%),[1],85%
same,Population Hoechst High Intensity Objects (%),[1],3%
same,Population Membrane Permeable-Phenotype (%),[1],14%
same,Population Mitochondria Different-Phenotype (%),[1],40%
same,Population Mitotic Cells (%),[1],62%
same,Population Normal (%),[1],96%
same,Population Pyknosed Nuclei (%),[1],6%
same,Population Tubulin-Different-Phenotype (%),[1],30%
same,Total Cell Count,[1],244
same,Population Apoptotic (%),[2],45%
same,Population Fragmented Nuclei (%),[2],4%
same,Population Healthy Nuclei (%),[2],86%
same,Population Hoechst High Intensity Objects (%),[2],8%
same,Population Membrane Permeable-Phenotype (%),[2],13%
same,Population Mitochondria Different-Phenotype (%),[2],27%
same,Population Mitotic Cells (%),[2],54%
same,Population Normal (%),[2],91%
same,Population Pyknosed Nuclei (%),[2],9%
same,Population Tubulin-Different-Phenotype (%),[2],23%
same,Total Cell Count,[2],141
same,Population Apoptotic (%),[3],46%
same,Population Fragmented Nuclei (%),[3],7%
same,Population Healthy Nuclei (%),[3],82%
same,Population Hoechst High Intensity Objects (%),[3],5%
same,Population Membrane Permeable-Phenotype (%),[3],11%
same,Population Mitochondria Different-Phenotype (%),[3],32%
same,Population Mitotic Cells (%),[3],53%
same,Population Normal (%),[3],94%
same,Population Pyknosed Nuclei (%),[3],10%
same,Population Tubulin-Different-Phenotype (%),[3],34%
same,Total Cell Count,[3],133
same,Population Apoptotic (%),[4],40%
same,Population Fragmented Nuclei (%),[4],3%
same,Population Healthy Nuclei (%),[4],92%
same,Population Hoechst High Intensity Objects (%),[4],9%
same,Population Membrane Permeable-Phenotype (%),[4],9%
same,Population Mitochondria Different-Phenotype (%),[4],29%
same,Population Mitotic Cells (%),[4],60%
same,Population Normal (%),[4],90%
same,Population Pyknosed Nuclei (%),[4],3%
same,Population Tubulin-Different-Phenotype (%),[4],26%
same,Total Cell Count,[4],126
same,Population Apoptotic (%),[5],33%
same,Population Fragmented Nuclei (%),[5],5%
same,Population Healthy Nuclei (%),[5],91%
same,Population Hoechst High Intensity Objects (%),[5],1%
same,Population Membrane Permeable-Phenotype (%),[5],11%
same,Population Mitochondria Different-Phenotype (%),[5],36%
same,Population Mitotic Cells (%),[5],66%
same,Population Normal (%),[5],98%
same,Population Pyknosed Nuclei (%),[5],3%
same,Population Tubulin-Different-Phenotype (%),[5],36%
same,Total Cell Count,[5],264
same,Population Apoptotic (%),[6],16%
same,Population Fragmented Nuclei (%),[6],8%
same,Population Healthy Nuclei (%),[6],87%
same,Population Hoechst High Intensity Objects (%),[6],10%
same,Population Membrane Permeable-Phenotype (%),[6],10%
same,Population Mitochondria Different-Phenotype (%),[6],28%
same,Population Mitotic Cells (%),[6],83%
same,Population Normal (%),[6],89%
same,Population Pyknosed Nuclei (%),[6],4%
same,Population Tubulin-Different-Phenotype (%),[6],23%
same,Total Cell Count,[6],146
same,Population Apoptotic (%),[7],64%
same,Population Fragmented Nuclei (%),[7],7%
same,Population Healthy Nuclei (%),[7],83%
same,Population Hoechst High Intensity Objects (%),[7],5%
same,Population Membrane Permeable-Phenotype (%),[7],7%
same,Population Mitochondria Different-Phenotype (%),[7],37%
same,Population Mitotic Cells (%),[7],35%
same,Population Normal (%),[7],94%
same,Population Pyknosed Nuclei (%),[7],8%
same,Population Tubulin-Different-Phenotype (%),[7],13%
same,Total Cell Count,[7],181
same,Population Apoptotic (%),[8],81%
same,Population Fragmented Nuclei (%),[8],4%
same,Population Healthy Nuclei (%),[8],88%
same,Population Hoechst High Intensity Objects (%),[8],7%
same,Population Membrane Permeable-Phenotype (%),[8],8%
same,Population Mitochondria Different-Phenotype (%),[8],36%
same,Population Mitotic Cells (%),[8],18%
same,Population Normal (%),[8],92%
same,Population Pyknosed Nuclei (%),[8],7%
same,Population Tubulin-Different-Phenotype (%),[8],9%
same,Total Cell Count,[8],165
